{"data": "Results of several laboratories", "note": "Protocols differ between the studies behind these lines."}
{"SMILES": "CCCCc1nc2cc(/C=C/C(=O)NO)ccc2n1CCN(CC)CC", "target": "Histone deacetylase 2 (HDAC2, Homo sapiens, UniProt Q92769)", "effect on": "cell-free assay", "Kd [nM]": 1300}
{"SMILES": "NC(=O)c1ncn([C@@H]2O[C@H](COP(=O)(O)O)[C@@H](O)[C@H]2O)c1N", "target": "Adenylosuccinate lyase (ADSL, Homo sapiens, UniProt P30566)", "effect on": "binding", "technique": "ITC", "Kd [nM]": 34000}
{"SMILES": "CC(=O)N[C@H](C(=O)N[C@H](C(=O)N[C@@H](Cc1ccccc1)C(=O)N[C@H](C(=O)N[C@@H](CO)C(=O)N[C@@H](Cc1c[nH]c2ccccc12)C(=O)N[C@@H](CCC(=O)O)C(=O)N[C@@H](CCC(=O)O)C(=O)N[C@@H](Cc1ccc(O)cc1)C(=O)N[C@@H](CC(C)C)C(=O)N[C@@H](CC(=O)O)C(=O)N[C@@H](Cc1c[nH]c2ccccc12)C(=O)N[C@H](C(N)=O)C(C)C)[C@@H](C)O)C(C)C)[C@@H](C)O", "target": "Proprotein convertase subtilisin/kexin type 9 (PCSK9, Homo sapiens, UniProt Q8NBP7)", "effect on": "binding", "technique": "SPR", "Kd [nM]": 667}
{"SMILES": "C=CC(=O)N1CCC(C(=O)N(C)CC(=O)N2CCN(c3nc(-c4cnc(N)nc4C(F)F)nc(N4CCOCC4)n3)CC2)CC1", "target": "Phosphatidylinositol 4-phosphate 3-kinase C2 domain-containing subunit beta (PIK3C2B, Homo sapiens, UniProt O00750)", "effect on": "binding", "technique": "competition with immobilised ligand", "Kd [nM]": 155}
{"SMILES": "[N-]=[N+]=N[C@@H]1[C@H](O)[C@@H](CO)O[C@H]1n1ccc(=O)[nH]c1=O", "target": "UCK1 (Homo sapiens, UniProt Q9HA47)", "effect on": "binding", "technique": "fluorescence", "Kd [nM]": 181}
{"SMILES": "CC(=O)N[C@H](C(=O)N1C[C@H](O)C[C@H]1C(=O)NCc1ccc(-c2scnc2C)cc1)C(C)(C)SCCCCCCNC(=O)C[C@@H]1N=C(c2ccc(Cl)cc2)c2c(sc(C)c2C)-n2c(C)nnc21", "target": "Bromodomain-containing protein 3, BD1 (BRD3, Homo sapiens, UniProt Q15059)", "effect on": "binding", "technique": "ITC", "Kd [nM]": 35}
{"SMILES": "CCCC[C@@H]1NC(=O)[C@H](Cc2ccc(O)cc2)NC(=O)[C@@H]2CCCN2C(=O)[C@H](CC(=O)O)NC(=O)[C@H](C)NC(=O)[C@H](Cc2ccccc2)NC(=O)[C@@H]2CSCCC(=O)N3CN(CN(C3)C(=O)CCSC[C@@H](C(=O)N[C@@H](C)C(N)=O)NC1=O)C(=O)CCSC[C@H](NC(C)=O)C(=O)N[C@@H](CC(C)(C)C)C(=O)N1CCC[C@H]1C(=O)N[C@@H](CCC(=O)O)C(=O)N[C@H](CCCCNC(=O)CCc1cn(CC(=O)N[C@H]3CSCCC(=O)N4CN5CN(C4)C(=O)CCSC[C@H](NC(=O)[C@@H](CC(=O)O)NC(=O)[C@H](Cc4cccc6ccccc46)NC(=O)[C@@H]4CCCN4C3=O)C(=O)N[C@@H](CCSC)C(=O)N[C@@H](CCCCNC(=N)N)C(=O)N[C@@H](CC(=O)O)C(=O)N[C@@H](Cc3c[nH]c4ccccc34)C(=O)N[C@@H](CO)C(=O)N[C@@H]([C@@H](C)O)C(=O)N3CCC[C@H]3C(=O)N3C[C@H](O)C[C@H]3C(=O)N[C@@H](Cc3c[nH]c4ccccc34)C(=O)N[C@H](C(N)=O)CSCCC5=O)nn1)C(=O)N1CCC[C@H]1C(=O)N[C@@H](Cc1ccc(O)cc1)C(=O)N2", "target": "Nectin-4 (Homo sapiens, UniProt Q96NY8)", "effect on": "binding", "technique": "SPR", "Kd [nM]": 1}
{"SMILES": "CCCN1CCN(c2ccc(-c3cncc(Cl)c3N3CCC4(CCNC4=O)CC3)cc2)CC1", "target": "Serine/threonine-protein kinase 16 (STK16, Homo sapiens, UniProt O75716)", "effect on": "cell-free assay", "notes": "lysate", "Kd [nM]": 19400}
{"SMILES": "CCN(CC)c1ccc2cc(C(=O)NCCNC(=O)c3ccc(-c4cc(-c5ccc(C#N)cc5)nc(-c5ccco5)c4)cc3)c(=O)oc2c1", "target": "Myc proto-oncogene protein (MYC, Homo sapiens, UniProt P01106)", "effect on": "binding", "technique": "SPR", "Kd [nM]": 151}
